Screening data from PubChem BioAssay.
An excerpt weighted towards active compounds, which were near 1.8% of everything screened.
PAD4 inh – PAD4 (human) enzyme inhibition. Q9UM07. recombinant PAD4, RCA probe fluorescence polarization. inhibition, % at 6.36 µM. 330,000 tested, 0.41% active. AID 485272;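 active = percent inhibition above a cutoff equal to the mean of all tested compounds plus 3 SD, cut at about 15% in these data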;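 note: 0% = PAD4 with RCA probe and DMSO and 100% = probe without PAD4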
Target sequence (Q9UM07 whole entry, looked up): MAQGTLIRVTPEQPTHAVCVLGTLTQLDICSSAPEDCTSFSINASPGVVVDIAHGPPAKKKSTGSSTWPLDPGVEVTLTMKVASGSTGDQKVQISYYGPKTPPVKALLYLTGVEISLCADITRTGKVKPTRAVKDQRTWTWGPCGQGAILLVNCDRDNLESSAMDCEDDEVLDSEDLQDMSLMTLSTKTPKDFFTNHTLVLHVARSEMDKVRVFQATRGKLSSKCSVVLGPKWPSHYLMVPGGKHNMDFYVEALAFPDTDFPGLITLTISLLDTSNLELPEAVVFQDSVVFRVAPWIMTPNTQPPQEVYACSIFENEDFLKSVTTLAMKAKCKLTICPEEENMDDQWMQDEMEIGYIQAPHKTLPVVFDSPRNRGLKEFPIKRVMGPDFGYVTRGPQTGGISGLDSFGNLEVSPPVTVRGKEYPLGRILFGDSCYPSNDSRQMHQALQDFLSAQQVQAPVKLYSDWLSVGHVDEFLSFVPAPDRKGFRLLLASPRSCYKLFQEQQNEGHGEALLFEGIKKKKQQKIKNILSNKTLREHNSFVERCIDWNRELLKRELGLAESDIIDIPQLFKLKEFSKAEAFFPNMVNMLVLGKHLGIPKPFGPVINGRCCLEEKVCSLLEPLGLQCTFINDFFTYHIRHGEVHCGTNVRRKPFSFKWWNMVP
CTSL1 counter – cathepsin L1 inhibition, PFM18AAP counter-screen; 300,000 tested, 0.49% active; inhibition, % at 5.96 µM; AID 1906; recombinant F. hepatica cathepsin L1, Z-Leu-Arg-MCA fluorescence;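 active = inhibition above the mean of all tested compounds plus 3 SD, set per screening campaign, cut at about 17% in these data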;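 note: 0% = plate median of test compound wells and 100% = 1 µM Z-Phe-Ala-diazomethylketone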
Apaf1 inhib – human Apaf-1 inhibition. O14727. reconstituted apoptosome caspase-3 activity, DEVD-Rh110 fluorescence. inhibition, % at 20 µM. 330,000 tested, 0.71% active; active = inhibition of at least 40% at 20 µM;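 note: plate controls were DMSO wells for no effect and DEVD-CHO caspase inhibitor wells for full effect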
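Material: reconstituted apoptosome with Apaf-1, cytochrome c, caspase-9, procaspase-3, dATP; medium: pH 7.5 Hepes buffer with CHAPS, BSA, DTT; also added: cytochrome c and DEVD-Rh110 substrate; timing: 30 min plus 50 min, RT; signal: Rh110 fluorescence intensity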
TDP2 inh – TDP2 (human) inhibition, absorbance primary screen; inhibition, % at 12.8 µM; recombinant TDP2, T5PNP hydrolysis, p-nitrophenol absorbance 415 nm; O95551; AID 720702; 370,000 tested, 0.34% active;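 active = inhibition above the mean of all tested compounds plus 3 SD, set per campaign, cut at about 25% in these data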;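 note: 0% = DMSO with enzyme and 100% = buffer with substrate but no TDP2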
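Assay system: recombinant human TDP2 / Reagent: T5PNP substrate at 5 mM, a TopII-DNA adduct mimic / Measured by: epi absorbance from released p-nitrophenol / Evaluation: % inhibition relative to enzyme-containing and enzyme-free wells / Control set: enzyme-free and DMSO wells / Replicates: each compound tested once, singlicate / Schedule: enzyme reaction with compound for 2 h at 37 °C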
GSTO1 inh – counter-screen for RBBP9 inhibitors: inhibitors of human GSTO1; inhibition, % at 5.96 µM; AID 1974; P78417; recombinant GSTO1, activity-based probe fluorescence polarization; 300,000 tested, 1.1% active;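 active = inhibition above the campaign mean inhibition plus 3 SD, cut at about 35% in these data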;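 note: 0% = GSTO1-1 with DMSO and 100% = wells lacking GSTO1-1 enzyme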
GSTO1 confirm – confirmation of human GSTO1 inhibitors; recombinant GSTO1, probe fluorescence polarization; AID 2176; shares compounds with GSTO1 inh; inhibition, % at 5.96 µM; 2,400 tested, 54% active;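 active = inhibition above the primary screen's cutoff, its mean inhibition plus 3 SD, cut at about 35% in these data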;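 note: loss of polarization as inhibitors block binding of rhodamine sulfonate ester activity probe; 0% = GSTO1 with DMSO and 100% = wells lacking GSTO1 enzyme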
GSTO1 ABPP inh – GSTO1 (human) inhibition by gel ABPP. shares compounds with GSTO1 inh. recombinant GSTO1, gel ABPP SE-Rh probe fluorescence. inhibition, % at 1 µM. 130 tested, 30% active. AID 463110;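 active = inhibition of the enzyme GSTO1 above about 75%, limit read from the data; inactive = inhibition below that limit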
An asterisk follows results filed as active; · = no result shown.

SMILES	PAD4 inh	CTSL1 counter	Apaf1 inhib	TDP2 inh	GSTO1 inh	others
CC1=C(CC(=O)c2ccc(Cl)cc2)C(=O)c2ccccc2C1=O	-8.9	0.2	31.8	14.7	44.5*	GSTO1 confirm=13.8
Cc1ccc(C(=O)NC(=O)CSc2nncn2C)cc1	1.4	-3.8	0.8	-6.8	1.8
CC(C)(C)NC(=O)CN1CCN(C(=O)CCl)CC1	-2.4	-2.1	-1.6	4.5	81.7*	GSTO1 confirm=96.1*;GSTO1 ABPP inh=33.0
CCCCn1c(NC(=O)c2ccc(F)cc2)c(C#N)c2nc3ccccc3nc21	69.7*	-5.4	94.8*	·	67.3*
COc1cccc(OC)c1C(=O)Nc1sc2c(c1C(N)=O)CCN(Cc1ccccc1)C2	-7.0	-1.2	7.6	-8.9	-1.6
Nn1c(SCC(=O)Nc2cc(C(F)(F)F)ccc2Cl)nnc1-c1n[nH]c2c1CCC2	·	·	·	6.9	·
O=C(Nc1nccs1)C1CC=CCC1 (stereo not given)	0.9	-2.5	2.6	-15.3	4.3
NC(=S)Nc1cccc2cccnc12	-1.3	2.4	17.4	9.4	25.7
COc1ccc(NC(=O)c2cccnc2SC)cc1OC	3.2	-6.8	-17.9	3.8	-0.1
COC(=O)c1ccc(=O)c2nc3/c(=C/O)c(O)cc(=O)c3[nH]c12	14.2	3.8	·	2.7	74.7*	GSTO1 confirm=71.1*
COc1ccc(OC)c(NC(=O)NC2(C(F)(F)F)Oc3ccccc3O2)c1	-2.9	2.7	-0.6	-5.1	56.5*	GSTO1 confirm=6.7
Cc1nn(-c2ccc(Cl)cc2)c2[nH]c(CCl)cc(=O)c12	-1.1	2.7	10.0	-14.1	96.5*	GSTO1 confirm=97.9*;GSTO1 ABPP inh=72.0
COc1ccc(C(C(=O)N(C)C2CCCC2)N(Cc2ccc(F)cc2)C(=O)c2ncn[nH]2)cc1OC (stereo not given)	·	·	·	7.0	·
COCCCNC1=C(Cl)C(=O)c2ccccc2C1=O	-11.2	4.0	33.3	22.3	48.4*	GSTO1 confirm=12.5
O=C(OC12CCCN(C1)/C(=C/c1cccc(Cl)c1)C2)C1CCCCC1 (stereo not given)	·	·	·	-3.9	·
O=S1(=O)CCO[C@H]2Cc3ccccc3[C@H]2N1Cc1ccc(Cl)cc1	0.2	-1.2	12.9	1.4	37.7*	GSTO1 confirm=5.6
N#CC(C#N)=c1ccc2c(c1)NC1(CCCCC1)N=2	4.5	1.9	29.5	-6.3	68.0*	GSTO1 confirm=49.5*
CCN(CC)c1ccc(N=Cc2cc(Br)ccc2O)cc1	13.5	-4.6	16.0	-3.4	74.3*	GSTO1 confirm=6.0
Oc1ccc(O)c(-c2cnns2)c1	0.0	-1.3	·	5.8	88.9*	GSTO1 confirm=-5.2
O=C(O)c1ccc(NC2=C(Cl)C(=O)c3ccccc3C2=O)cc1	-10.1	11.7	29.9	-7.1	79.1*	GSTO1 confirm=48.8*
O=C1C(O)=CC(=C(c2ccccc2)c2ccccc2)c2ccccc21	·	·	·	25.6*	·
CC1CCCN(CCCNC(=O)c2ccc3c(c2)N(Cc2ccccc2F)C(=O)c2ccccc2S3(=O)=O)C1 (stereo not given)	8.9	-4.1	14.4	2.4	-6.2
Cc1cccc(OCc2n(CC(=O)OC3CC(C)CCC3C(C)C)c3ccccc3[n+]2C)c1 (stereo not given)	-2.3	-3.0	50.3*	·	1.7
COc1ccc(O)c(C2=Nc3ccccc3N=C(c3cccs3)C2)c1	-3.0	3.9	19.3	12.2	-1.6
Cc1ccc(-c2[nH]nc3c2C(c2cccnc2)C(C#N)=C(N)O3)cc1 (stereo not given)	-7.1	1.8	-4.8	13.9	26.7
SMILES	PAD4 inh	CTSL1 counter	Apaf1 inhib	TDP2 inh	GSTO1 inh	others
C/C(=C/c1oc2ccc(O)cc2c1[N+](=O)[O-])N(C)C	-1.9	-0.5	8.7	-0.7	51.0*	GSTO1 confirm=9.1
O=C1CC(CC(=O)N/N=C/c2ccccc2[N+](=O)[O-])=NN1	13.5	17.8*	45.9*	13.6	52.0*	GSTO1 confirm=12.4
CC(C)=C1C(=O)NN(c2ccc(C)c(Cl)c2)C1=O	1.5	4.2	·	-12.2	43.9*	GSTO1 confirm=17.7
Cc1cc[n+](C2=C([O-])c3ccccc3C(=O)/C2=N\S(=O)(=O)c2cccs2)cc1C	5.7	26.5*	30.6	0.1	90.3*	GSTO1 confirm=89.7*
CC(=O)N(C)C[C@@H]1OCc2ccccc2-c2c(n(C)c3ccccc23)C(=O)N([C@@H](C)CO)C[C@@H]1C	·	·	·	-0.9	·
O=c1cc(-c2ccccc2)nc(Cc2c(Cl)cccc2Cl)[nH]1	2.5	1.1	-3.3	-4.0	5.2
COc1ccc(C2CC(c3cccs3)=NN2S(C)(=O)=O)cc1 (stereo not given)	2.3	-2.2	-14.7	-14.0	-0.2
CCC1CCCCN1C(=O)C(=O)c1cn(CC(=O)N(CC)CC)c2ccccc12 (stereo not given)	2.6	-1.0	1.7	-6.9	39.7*	GSTO1 confirm=4.9
Cc1cc(N2CCN(CC(C)(C)O)C[C@H]2C)ccc1N1CCN(CC(C)(C)O)[C@H](C)C1	·	·	·	4.4	·
CC(C)NC1=C(Cl)C(=O)c2ccccc2C1=O	-14.7	5.5	63.2*	22.7	64.9*	GSTO1 confirm=13.6
Clc1ccc(-c2nnc3n2N=C(c2ccc(-c4ccccc4)cc2)CS3)c(Cl)c1	·	·	·	2.8	·
Cc1ccc2nc(C)cc(C(=O)OCC(=O)c3ccc(Cl)c([N+](=O)[O-])c3)c2c1	-3.4	-2.8	3.3	0.9	10.1
COC(=O)C1=C(C)N(Cc2ccc(C(F)(F)F)cc2)C(=NCc2ccc3c(c2)OCO3)NC1c1ccccc1C(F)(F)F (stereo not given)	·	·	·	-7.8	·
c1ccc(Cc2nnc3sc(C4COc5ccccc5O4)nn23)cc1 (stereo not given)	5.2	18.3*	-7.2	2.2	3.5
O=C(NN1C(=O)c2ccccc2NC1c1ccc([N+](=O)[O-])o1)c1ccc([N+](=O)[O-])cc1 (stereo not given)	-5.8	-0.3	5.5	-3.4	20.1
c1ccc(COCCC2CO2)cc1 (stereo not given)	0.1	-0.5	6.5	·	61.1*	GSTO1 confirm=72.2*;GSTO1 ABPP inh=59.0
Cc1cc(C)cc(N=Cc2[nH]c3ccc(Br)c(Cl)c3c2O)c1	-0.1	-2.9	·	22.9	7.2
COc1ccc(N(CC2CO2)S(=O)(=O)c2ccc(C)cc2)cc1 (stereo not given)	1.1	-1.8	4.9	-7.0	80.7*	GSTO1 confirm=85.3*;GSTO1 ABPP inh=26.0
COc1ccc(Oc2ccc(C(F)(F)F)cc2NC(=O)CC(CC(=O)O)c2ccccc2)cc1 (stereo not given)	4.5	3.6	5.4	0.7	43.5*	GSTO1 confirm=2.2
CC(C)C[C@H](NC(=O)C1(c2ccccc2)CCN(C(=O)[C@H]2CSCN2C(=O)OC(C)(C)C)CC1)C(=O)O	1.0	3.8	2.8	3.3	3.9
Clc1ccc(C2Nc3cccc4cccc(c34)N2)cc1	1.5	3.5	13.8	0.6	35.3*
CC(=O)c1ccc(NC(=O)c2ccc3nc(-c4ccco4)c(-c4ccco4)nc3c2)cc1	-15.9	-1.7	51.9*	·	67.6*	GSTO1 confirm=29.0
